In paper PMC7312786 (Biochemistry, 2018):
pEC50, pIC50: −log10 of the molar value. Read-outs that look alike come from different tables or passages of the source.

Experiments:
[1] = test system: γH2AX in hpol η-deficient HAP-1 cells; experiment: γH2AX immunoblotting, hpol η-deficient HAP-1 cells; assay type: cell-based, human; conditions: CDDP (0.5 μM)
Method in brief: (§1)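 HAP-1 cells treated with DMSO or 0.5 μM CDDP combined with 0.1 or 1 μM test compound. Pellets lysed at 4 °C in HEPES pH 7.5/Triton X-100 buffer with phosphatase and protease inhibitors. 30–40 μg protein run on 4–20% SDS-PAGE, transferred to nitrocellulose. Probed with anti-γH2AX (S139) 1:1500 and HRP anti-rabbit 1:4000; β-actin loading control; chemiluminescence. Bands normalized to β-actin, relative to DMSO; three biological replicates; t test.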

[2] = test system: HAP-1 cells (hpol η-proficient, parental); experiment: Cell viability; assay type: cell-based, human; conditions: read-out: EC50 of CDDP, cell viability, parental HAP-1
Method in brief: (§2)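 HAP-1 parental or CRISPR hpol η-null cells in IMDM with 10% FBS and 1% antibiotic/antimycotic, passage 8–10, seeded 5000 cells/well. Next day: CDDP 0–100 μM alone or with 0.1 or 1 μM test compound, 48 h. Cells washed twice in DPBS, then 2 μM Calcein-AM for 30 min at 25 °C; fluorescence ex 490/em 520 nm. Viability as % of untreated. […] Combination index by Chou–Talalay.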

[3] = test system: γH2AX in hpol η-proficient HAP-1 cells; experiment: γH2AX immunoblotting, hpol η-proficient HAP-1 cells; assay type: cell-based, human; conditions: CDDP alone (0.5 μM)
Method in brief: as §1

[4] = test system: hpol η-deficient HAP-1 cells; experiment: Cell viability; assay type: cell-based, human
Method in brief: as §2

[5] = test system: pol binding to DNA; conditions: cited from earlier work
[6] = biological target: T1, hpol η (Homo sapiens, UniProt Q9Y253); conditions: cited from earlier work
T1 sequence (Q9Y253 1-437): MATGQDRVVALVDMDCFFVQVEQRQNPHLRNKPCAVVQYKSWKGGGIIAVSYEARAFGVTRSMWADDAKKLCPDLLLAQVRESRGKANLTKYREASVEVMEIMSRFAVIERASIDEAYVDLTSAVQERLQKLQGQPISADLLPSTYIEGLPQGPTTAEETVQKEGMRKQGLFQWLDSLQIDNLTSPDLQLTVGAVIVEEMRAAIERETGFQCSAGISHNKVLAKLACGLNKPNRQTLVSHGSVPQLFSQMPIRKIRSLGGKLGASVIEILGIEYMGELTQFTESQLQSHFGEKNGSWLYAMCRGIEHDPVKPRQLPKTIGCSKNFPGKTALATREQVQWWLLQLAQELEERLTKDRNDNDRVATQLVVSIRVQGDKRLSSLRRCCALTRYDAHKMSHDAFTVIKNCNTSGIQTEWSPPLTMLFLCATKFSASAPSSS

SMILES: N.N.[Cl][Pt][Cl] [CDDP, cis-diamminedichloroplatinum(II), reference compound]
- Increase of μH2AX [1]: ~ 5 fold
- pEC50 ([2]; CDDP + 0.1 μM PNR-7-02): 6.85
- pEC50 ([2]; CDDP + 1 μM PNR-7-02): 6.92
- Amount of μH2AX [3]: did not change substantially
- Reduction of CDDP EC50 by loss of hpol η ([4]; hpol η-deficient versus parental HAP-1): ~ 3 fold
- pEC50 ([4]; read-out: EC50 of CDDP, cell viability, hpol η-deficient HAP-1, CDDP alone): 7.00

SMILES: CC(C)c1ccc2c(c1)c(SC(C)(C)C)c(CC(C)(C)C(=O)O)n2Cc1ccc(Cl)cc1 [MK-886]
- Impact on pol binding to DNA [5]: negligible impact

SMILES: O=C1NC(=S)NC(=O)C1=Cc1cn(C(=O)c2ccccc2Br)c2ccc(Cl)cc12 [PNR-3-51, 5-((1-(2-bromobenzoyl)-5-chloro-1H-indol-3-yl)methylene)-2-thioxodihydropyrimidine-4,6(1H,5H)-dione]
- Specificity for hpol η over other pols ([6]; over other TLS and DNA repair pols): less than 2 fold
- pIC50 ([6]; read-out: IC50 against hpol η, previous publication): ~4.52

SMILES: CCOc1nc2cccc(C(=O)OC(C)OC(=O)OC3CCCCC3)c2n1Cc1ccc(-c2ccccc2-c2nnn[nH]2)cc1 (stereo not shown) [candesartan cilexetil]
- Impact on pol binding to DNA [5]: negligible impact
